Measured values published in ChEMBL document CHEMBL1153849, “Synthesis and biological evaluation of benzenesulfonamide-substituted 4-(6-alkylpyridin-2-yl)-5-(quinoxalin-6-yl)imidazoles as transforming growth factor-beta type 1 receptor kinase inhibitors” (Eur J Med Chem, 2009).

Tests used:
[1] = molecular target: T1, TGF-beta receptor type-1 (Homo sapiens) (UniProt P36897); assay: Inhibition of human ALK5 activity in human HaCaT cells assessed as p3TP-luciferase reporter activity; assay type: cell-based
T1 sequence (whole entry): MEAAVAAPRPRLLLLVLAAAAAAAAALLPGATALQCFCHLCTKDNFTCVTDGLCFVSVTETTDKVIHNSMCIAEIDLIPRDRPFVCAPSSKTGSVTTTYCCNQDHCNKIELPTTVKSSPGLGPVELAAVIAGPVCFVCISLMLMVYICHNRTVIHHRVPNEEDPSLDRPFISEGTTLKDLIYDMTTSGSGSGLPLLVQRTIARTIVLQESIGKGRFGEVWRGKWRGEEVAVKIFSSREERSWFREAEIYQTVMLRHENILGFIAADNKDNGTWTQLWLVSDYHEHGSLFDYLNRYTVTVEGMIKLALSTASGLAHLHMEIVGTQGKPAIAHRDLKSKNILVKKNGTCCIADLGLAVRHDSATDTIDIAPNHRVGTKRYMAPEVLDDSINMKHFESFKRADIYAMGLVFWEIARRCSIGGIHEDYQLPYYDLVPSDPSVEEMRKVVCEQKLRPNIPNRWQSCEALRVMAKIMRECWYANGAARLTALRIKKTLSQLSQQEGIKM
Procedure, shortened: (§1)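 HaCaT cells seeded at 5 × 10⁴ per well; next day (about 90% confluent) transiently co-transfected with p3TP-Luc or ARE-Luc reporter plus β-galactosidase by lipofection. Inhibitors added 24 h post-transfection, 2 h before stimulation with 5 ng/mL TGF-β for 18–24 h. Luminescence of lysates read. Mean ± SD of three independent experiments run in triplicate, relative to DMSO vehicle control.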

[2] = molecular target: Mitogen-activated protein kinase 14 (Homo sapiens) (UniProt Q16539); assay: Inhibition of p38alpha MAP kinase at 10 uM; set-up: scale not given: the % may be the effect or the level left
Chain of Mitogen-activated protein kinase 14 (Homo sapiens) (Q16539 whole entry): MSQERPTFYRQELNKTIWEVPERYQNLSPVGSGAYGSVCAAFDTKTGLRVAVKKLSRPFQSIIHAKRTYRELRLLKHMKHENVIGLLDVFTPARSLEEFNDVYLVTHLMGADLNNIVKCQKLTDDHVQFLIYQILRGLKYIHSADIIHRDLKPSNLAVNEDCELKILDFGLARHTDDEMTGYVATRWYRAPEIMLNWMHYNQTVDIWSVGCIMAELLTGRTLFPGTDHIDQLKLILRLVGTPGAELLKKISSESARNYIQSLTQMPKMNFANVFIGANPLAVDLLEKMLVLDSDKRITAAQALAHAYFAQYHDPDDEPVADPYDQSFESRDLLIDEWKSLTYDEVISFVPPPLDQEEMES
Procedure, shortened: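 Radiometric coupled assay. [γ-³²P]ATP and MAPKAP kinase-2 substrate then added, 10 min at 30 °C. Mixture spotted onto P81 phosphocellulose paper, washed with 0.75% phosphoric acid, bound radioactivity counted by liquid scintillation.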

[3] = molecular target: T1, TGF-beta receptor type-1 (Homo sapiens); assay: Inhibition of human ALK5 activity in human HaCaT cells assessed as ARE-luciferase reporter activity; assay type: cell-based; conditions: in the assay text read “p3TP-luciferase” for “ARE-luciferase”; procedure, shortened: as §1

For CCc1cccc(-c2[nH]c(Cc3ccc(S(N)(=O)=O)cc3)nc2-c2ccc3nccnc3c2)n1, the Activity [1] was “Dose-dependent effect”, the Activity [2] was 92% and the Activity [3] was “Dose-dependent effect”.

For CCCCc1cccc(-c2[nH]c(Cc3ccc(S(N)(=O)=O)cc3)nc2-c2ccc3nccnc3c2)n1, the Activity [2] was 104%.

CCc1cccc(-c2[nH]c(CCc3ccc(S(N)(=O)=O)cc3)nc2-c2ccc3nccnc3c2)n1 gave an Activity [2] of 96%.

With CCCc1cccc(-c2[nH]c(Cc3ccc(S(N)(=O)=O)cc3)nc2-c2ccc3nccnc3c2)n1 the Activity [2] was 105%.

Compound CC(C)c1cccc(-c2[nH]c(Cc3ccc(S(N)(=O)=O)cc3)nc2-c2ccc3nccnc3c2)n1 has an Activity [2] of 98%.

In the case of CCCCc1cccc(-c2[nH]c(CCc3ccc(S(N)(=O)=O)cc3)nc2-c2ccc3nccnc3c2)n1, the Activity [2] was 97%.

CCCc1cccc(-c2[nH]c(CCc3ccc(S(N)(=O)=O)cc3)nc2-c2ccc3nccnc3c2)n1 gave an Activity [2] of 103%.

Work on NC(=O)c1ccc(-c2nc(-c3ccccn3)c(-c3ccc4c(c3)OCO4)[nH]2)cc1 yielded an Activity [2] of 49%.

Work on NS(=O)(=O)c1ccc(CCc2nc(-c3ccc4nccnc4c3)c(-c3ccccn3)[nH]2)cc1 yielded an Activity [2] of 97%.

With NS(=O)(=O)c1ccc(Cc2nc(-c3ccc4nccnc4c3)c(-c3ccccn3)[nH]2)cc1 the Activity [2] was 95%.

Compound Cc1cccc(-c2[nH]c(CCc3ccc(S(N)(=O)=O)cc3)nc2-c2ccc3nccnc3c2)n1 has an Activity [2] of 91%.

Work on CC(C)c1cccc(-c2[nH]c(CCc3ccc(S(N)(=O)=O)cc3)nc2-c2ccc3nccnc3c2)n1 yielded an Activity [2] of 105%.

For Cc1cccc(-c2[nH]c(Cc3ccc(S(N)(=O)=O)cc3)nc2-c2ccc3nccnc3c2)n1, the Activity [1] was “Dose-dependent effect”, the Activity [2] was 89% and the Activity [3] was “Dose-dependent effect”.
